Scp-1 inhibitor: blocks human Scp-1 phosphatase activity; Q9GZU7; Recombinant Scp1, phosphopeptide, malachite green phosphate absorbance; inhibition, % at 20 µM; 340,000 compounds, 0.88% hits;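 active means inhibition above about 50% at 20 µM, limit read from the data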
Target sequence (Q9GZU7 76-261 limits assumed): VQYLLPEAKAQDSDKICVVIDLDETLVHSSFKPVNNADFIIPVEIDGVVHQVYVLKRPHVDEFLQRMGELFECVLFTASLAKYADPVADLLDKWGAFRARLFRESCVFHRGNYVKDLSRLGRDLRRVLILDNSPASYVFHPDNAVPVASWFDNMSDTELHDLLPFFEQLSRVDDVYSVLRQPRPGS
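Test system: SCP-1 catalytic domain; Buffer or medium: Acidic Tris acetate buffer with magnesium and detergent; Also added: Phosphorylated 17-residue peptide substrate; Compound: single 20 µM dose, 1% DMSO; Schedule: enzyme reaction 45 min at room temperature, colour 5 min, stabilisation 30 min; Signal: Phosphate-binding colour reagent, absorbance read at 630 nm.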
LMPTP block: LMPTP (human) inhibition. P24666. recombinant LMPTP-A, OMFP fluorogenic substrate, fluorescence intensity. inhibition, % at 20 µM. 360,000 compounds, 0.22% hits;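 active means compounds that cut the enzyme signal by at least half of the control window in the single-dose screen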
Target sequence (P24666 whole entry, looked up): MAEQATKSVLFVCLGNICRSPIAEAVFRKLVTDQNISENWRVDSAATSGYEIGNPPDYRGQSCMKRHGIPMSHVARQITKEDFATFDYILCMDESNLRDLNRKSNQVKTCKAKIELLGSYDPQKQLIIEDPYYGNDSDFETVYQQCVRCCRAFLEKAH
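Test system: LMPTP-A, protein tyrosine phosphatase of low molecular weight; Input: 0.625 nM enzyme; Incubation: 50 min dark incubation at room temperature; Signal: endpoint fluorescence intensity from OMFP dephosphorylation; Read-out basis: % inhibition versus control wells.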
STEP inh: blocks human striatal-enriched tyrosine phosphatase. 360,000 compounds, 0.25% hits. P54829. recombinant STEP, OMFP fluorogenic substrate, fluorescence. AID 588621. inhibition, % at 20 µM;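 active means inhibition at 20 µM, scaled per plate between control wells, above about 37%, limit read from the data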
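Material: STEP (striatal-enriched tyrosine phosphatase) enzyme, cell-free | Medium: 50 mM Bis-Tris pH 6.0 with 2.5 mM DTT and 0.005% Tween 20 | Read-out: Percent inhibition scaled to no-enzyme and uninhibited-enzyme controls, plate-pattern corrected | Signal: Fluorescence read at 480 nm ex / 540 nm em | Times: 20 min reaction, room temperature, in the dark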
SUMO1-SIM PPI: SUMO1-SIM interaction modulation; SUMO1 binding to a labelled peptide, TR-FRET, 1 h; inhibition, % at 20 µM; 360,000 compounds, 0.33% hits; AID 602429; in the data active means inhibition above about 37%
Target sequence (P63165 whole entry, looked up): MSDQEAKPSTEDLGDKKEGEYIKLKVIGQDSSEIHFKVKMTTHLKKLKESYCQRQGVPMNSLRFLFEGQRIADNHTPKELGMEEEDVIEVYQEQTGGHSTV
DNMT1 inh: blocks human DNA methyltransferase DNMT1; P26358; DNMT1 molecular beacon, Hinp1I cleavage, fluorescence; inhibition (reported as % activation of signal), % at 10 µM; 360,000 compounds, 0.83% hits; AID 588458; in the data active means inhibition above about 50%
HKDC1 inh: blocks human hexokinase HKDC1 activity; 340,000 compounds, 0.16% hits; recombinant HKDC1, G6PDH/diaphorase resazurin coupled fluorescence; Q2TB90; AID 493160; inhibition, % at 20 µM;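 active means inhibition above about 35% when tested at 20 µM, limit read from the data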
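Incubation: 90 min at room temperature in dark / Material: recombinant HKDC1 (HK5) hexokinase enzyme, produced in-house / Quantity: enzyme 5 µg/mL final / Compound: one dose of 20 µM, 1% DMSO / Reagent: glucose and ATP substrates / Buffer or medium: Tris pH 8.0 buffer with MgCl2, Tween-20, BSA, BME / Technique: resorufin fluorescence at 613 nm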
A number is an active result; - = inactive; . = no result shown; + = active, no number. In the library only some 1.8% were active in any assay of this set; here they are far more common.

SMILES	Scp-1 inhibitor	LMPTP block	STEP inh	SUMO1-SIM PPI	DNMT1 inh	HKDC1 inh
O=C(O)c1cc(N/N=C/c2cccc3ccccc23)ccc1Cl	-	-	-	-	-	-
O=C(O)c1ccccc1NS(=O)(=O)c1ccc(NN=Cc2cccc(Cl)c2)c([N+](=O)[O-])c1	-	83	-	-	-	-
Cc1cc(C)c(N2C(=O)CC(Sc3ccccc3N)C2=O)c(C)c1 (centres undefined)	.	-	-	-	-	.
CC(C)(C)N(Cc1ccccc1)C(=O)COC(=O)C1=NN(c2ccccc2)C(=O)CC1	-	-	-	-	-	-
Cc1ccc(NC(=O)CSc2nc(N)cc(=O)[nH]2)cc1S(=O)(=O)N1CCCCC1	-	-	-	39	-	-
COc1ccc(N=C2S/C(=C\c3ccc(OCC(=O)O)cc3)C(=O)N2CCc2c[nH]c3ccccc23)cc1	-	-	96	98	-	-
N=c1c2c(-c3ccccc3)c(-c3ccccc3)n(Cc3ccccc3)c2ncn1CCCn1ccnc1	-	57	-	-	-	-
O=C(Nc1ccc(F)cc1)C1CCN(S(=O)(=O)c2cccc3nonc23)CC1	-	-	-	-	-	-
Cc1ccc(C2(C)NC(=O)N(CC(=O)Nc3ccc4[nH]c(=O)[nH]c4c3)C2=O)cc1 (centres undefined)	-	-	-	72	-	-
COc1ccc(Nc2oc(COc3ccc(Cl)cc3)nc2C#N)cc1	-	-	-	42	-	-
OCCN(Cc1ccccn1)Cc1ccccn1	.	-	-	-	-	.
O=C(CSc1nnc(CNC(=O)c2ccccc2F)o1)NC1CCCCC1	-	-	-	38	-	-
COc1ccc(S(=O)(=O)c2c(N)n(Cc3ccco3)c3nc4ccccc4nc23)cc1	-	49	-	41	98	-
CO/N=C(/C(=O)N[C@@H]1C(=O)N2C(C(=O)O)=CCS[C@H]12)c1cnc(N)s1	.	-	78	106	98	.
CC1CCc2c(sc(NC(=O)CSc3nnc(-c4ccccc4)o3)c2C#N)C1 (centres undefined)	-	65	-	-	-	-
O=S(c1cc(Cl)cc(Cl)c1O)c1cc(Cl)cc(Cl)c1O	.	-	.	43	.	.
CCn1c(CNC(=O)COc2ccc(C(C)C)cc2)nnc1SCC(=O)Nc1ccc(F)cc1	-	-	-	-	-	-
CO[C@@]1(NC(=O)CSCC#N)C(=O)N2C(C(=O)O)=C(CSc3nnnn3C)CS[C@@H]21	65	-	-	-	66	-
CCOc1ccccc1NC(=O)CN1CCC(NC(=O)Nc2ccccc2)CC1	-	-	-	-	-	-
O=C1c2cccc3c([N+](=O)[O-])ccc(c23)C(=O)N1O	83	-	-	-	71	-
Cc1cc(SCC(=O)NC(=O)NCc2ccco2)nc2ccccc12	-	-	-	-	-	-
CC(NNC(=S)N1CCCCCC1)c1ccc2ccccc2n1 (centres undefined)	.	-	-	-	-	.
Cc1ccc(/C=C/c2ccc(N(C)C)cc2)[n+](C)c1	-	-	-	-	-	-
Cc1nc(N)sc1-c1csc(Nc2ncccn2)n1	-	-	64	93	-	-
Cc1ccc(S(=O)(=O)N2CCN(C(=O)C(O)c3ccccc3)CC2)cc1 (centres undefined)	.	-	.	-	.	.
CCOC(=O)CN(c1ccccc1C)S(=O)(=O)c1ccc(Cl)cc1	-	-	-	-	-	-
COc1ccc(Nc2cc(C)c3c(O)cccc3n2)cc1	-	79	-	-	-	-
O=C(Nc1ccc(Br)cc1)c1cc(-c2cccs2)on1	-	-	-	-	-	-
CCOC(=O)N1CCC(NC(=O)C2CCCN(S(=O)(=O)c3ccc4c(c3)oc(=O)n4C)C2)CC1 (centres undefined)	-	-	-	-	-	-
